This is one part of a sample in which hits are shown more often than they occur.
S1P3 antag: S1P3 receptor antagonists, primary screen, cell-based; Sphingosine 1-phosphate receptor 3 (Homo sapiens), Q99500; CHO S1P3 NFAT-BLA reporter, FRET fluorescence, antagonist mode; inhibition, % at 4.98 µM; 170,000 tested, 0.27% active;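 active means inhibition above the plate cutoff, the mean inhibition of test wells on that plate plus 3 SD, cut at about 28% in these data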;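 further: cells challenged with S1P at its EC80 of 0.8 µM; blue over green emission ratio from cleaved BLA substrate after 4 h stimulation; 0% = S1P-stimulated wells and 100% = unstimulated DMSO-only wells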
Mdm2 ligase inh: MDM2-luciferase reporter signal enhancers, primary screen, MDM2 E3 ligase inhibitor project, cell-based, luminescence, 1536-well; cell-based MDM2 ubiquitination luciferase reporter, 2 h; 0 = plate control, 100 = twice control, blank-subtracted; 210,000 tested, 0.11% active; E3 ubiquitin-protein ligase Mdm2 (Homo sapiens), Q00987; AID 1230, 2008; signal enhancement, % at 5 µM;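 active means signal enhancement of 30% or more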;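 further: luminescence tracks abundance of the self-degrading MDM2-luciferase fusion protein; higher signal means inhibition of MDM2 E3 ligase activity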
Target sequence (Q00987 whole entry, looked up, the tested form may be a part): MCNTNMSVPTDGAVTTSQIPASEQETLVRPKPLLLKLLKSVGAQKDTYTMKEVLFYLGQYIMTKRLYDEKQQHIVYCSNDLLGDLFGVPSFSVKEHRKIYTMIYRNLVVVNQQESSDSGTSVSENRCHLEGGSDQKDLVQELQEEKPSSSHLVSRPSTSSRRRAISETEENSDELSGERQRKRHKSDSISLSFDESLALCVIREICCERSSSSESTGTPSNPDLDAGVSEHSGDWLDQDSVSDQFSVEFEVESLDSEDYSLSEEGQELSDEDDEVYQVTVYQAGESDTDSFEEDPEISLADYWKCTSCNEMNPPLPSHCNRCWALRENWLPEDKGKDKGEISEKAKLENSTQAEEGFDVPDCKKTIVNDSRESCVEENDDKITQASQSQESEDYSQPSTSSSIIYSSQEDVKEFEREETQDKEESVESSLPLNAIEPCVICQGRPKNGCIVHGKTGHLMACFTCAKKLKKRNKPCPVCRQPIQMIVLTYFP
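Test system: mammalian cells stably expressing self-ubiquitinating, self-degrading MDM2 E3–luciferase fusion; Amount: 2000 cells in each well; Medium: DMEM; Schedule: 4 h settle plus 2 h compound, 37 °C; Technique: SteadyLite luciferase luminescence after 15 min room-temperature reagent incubation; Benchmarks: plate control and blank wells.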
S1P4 antagonist: S1P4 receptor antagonists, primary screen, cell-based; inhibition, % at 4.98 µM; AID 1510, 2009; S1P4-expressing cells, antagonist mode, reporter read-out; 220,000 tested, 0.26% active; Sphingosine 1-phosphate receptor 4 (Homo sapiens), O95977; in the data active means inhibition above about 29%;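 further: 0% = wells stimulated with agonist and 100% = vehicle wells without agonist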
S1P4 agonist: S1P4 receptor agonists, primary screen, cell-based | Sphingosine 1-phosphate receptor 4 (Homo sapiens), O95977 | S1P4-expressing cell line, agonist reporter assay | activation, % at 4.98 µM | 220,000 tested, 0.35% active; in the data active means activation above about 11%;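 further: 0% = DMSO vehicle and 100% = reference agonist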
L major viab: Leishmania major promastigote growth inhibition, primary screen; Leishmania major promastigotes, resazurin fluorescence viability; inhibition, % at 10 µM; 200,000 tested, 9% active; AID 1063, 2008; in the data active means inhibition above about 50%;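 further: promastigotes grown with compound for 44 hours at 28 °C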
S1P4 antag conf: S1P4 receptor antagonists, human, confirmation, cell-based | shares compounds with S1P4 antagonist | S1P4-expressing cell line, antagonist mode, reporter read-out | inhibition, % at 4.98 µM | 520 tested, 71% active | AID 1524, 2009; in the data active means inhibition above about 30%
S1P1 antagonist: S1P1 receptor antagonists, human, counter-screen for S1P4 antagonist project, cell-based | shares compounds with S1P4 antagonist | cell-based S1P1 antagonist counterscreen, inhibition | inhibition, % at 4.98 µM | 520 tested, 37% active | AID 1564, 2009; in the data active means inhibition above about 40%;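 further: receptor stimulated with S1P near its EC80; 0% = agonist stimulated wells and 100% = vehicle only wells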
The depositor's hits bear a star; x = no result shown.

SMILES | S1P3 antag | Mdm2 ligase inh | S1P4 antagonist | S1P4 agonist | L major viab | S1P4 antag conf | S1P1 antagonist
COc1cc(/C=N/NC(=O)/C(=C/c2ccccc2)CCO)ccc1O | -4 | -10 | 8 | 0 | -2 | x | x
CN(C)CC(CCC(CN(C)C)C(=O)c1ccccc1)C(=O)c1ccccc1 (configuration not stated) | 8 | -44 | 41* | 0 | x | 110* | 39
c1ccc(-c2ccccc2OCCN2CCOCC2)cc1 | -33 | 5 | -4 | 2 | 0 | x | x
CC(=O)N1/C(=C/c2ccc(N(C)C)cc2)C(=O)c2ccccc21 | -26 | 4 | 30* | -4 | 100* | 91* | 91*
O=S1(=O)Cc2cc3ccccc3cc2C1 | 5 | 3 | -6 | 1 | -4 | x | x
Cc1cc(NC(=O)c2ccccc2-c2ccccc2)ccc1Br | -1 | -10 | 37* | -1 | 80* | 32* | 14
Cc1oc2c(c1C(=O)NCc1cccnc1)C(=O)c1ccccc1C2=O | -12 | -4 | 90* | 0 | 100* | 116* | 107*
CC(C)CN1C(=O)C(=O)N(CC(=O)N2CCC(Cc3ccccc3)CC2)C1=O | -18 | 1 | -20 | -1 | -1 | x | x
O=C(NCc1ccco1)C1CCCN(S(=O)(=O)c2cccc3cccnc23)C1 (configuration not stated) | -9 | -22 | -8 | 0 | -7 | x | x
NS(=O)(=O)c1ccc(NNC(=O)c2sccc2Cl)cc1 | 11 | -9 | 1 | -3 | x | x | x
COc1ccc(-c2cc(-c3ccccc3)c(C#N)c(S(C)=O)n2)cc1 (configuration not stated) | x | 10 | 54* | -4 | 100* | 85* | 19
CCS(=O)(=O)N1CCC(C(=O)NCCCN2CCCC2)CC1 | 13 | 6 | 32* | -1 | -1 | 12 | 15
CCCCOc1cccc(C(=O)Nc2ccc(N3CCN(CC)CC3)cc2)c1 | 13 | -7 | -8 | 1 | -3 | x | x
COc1ccc(C[C@H]2CN3C(=NC[C@@H]3C(C)C)N2CCNC(=O)c2ccc(C)c(Br)c2)cc1 | 1 | x | 34* | -1 | 99* | 41* | 34
CCC(c1nnnn1CCc1ccccc1)N1CCN(C(=O)c2ccco2)CC1 (configuration not stated) | -20 | 9 | 33* | -2 | 8 | 7 | 18
O=C(O)c1cn(-c2ccc(F)cc2)c(=O)c2ccccc12 | -12 | -2 | 4 | 1 | -3 | x | x
CCn1c(SCC(=O)Nc2cccc(C)n2)nc2c1c(=O)n(C)c(=O)n2C | -18 | 2 | -1 | -1 | 1 | x | x
CCN(CC)C(=O)c1sc2c(c1C)c(=O)n(-c1ccc(C)c(C)c1)c(=O)n2CC(=O)NCC1CCCO1 (configuration not stated) | -9 | -19 | 0 | -3 | 17 | x | x
Cc1ccc(C2=Nc3ccccc3SC(c3cccc([N+](=O)[O-])c3)C2)cc1 (configuration not stated) | 3 | -9 | 45* | 1 | x | 12 | 6
COc1ccc(OC)c(NC=C2C(=O)OC3(CCCCC3)OC2=O)c1 | -16 | -14 | 32* | 4 | -2 | -19 | -3
CCOC(=O)c1cnc(-n2nc(C)cc2C)nc1NC | -14 | -7 | -30 | 1 | 1 | x | x
CCCC(=O)N(C1CC(C)C(C#N)(C#N)C1(C#N)C#N)N(C)C (configuration not stated) | 22 | -8 | 43* | 2 | x | 107* | 36
O=C1CC(c2cccs2)Cc2nc(NC(=O)C3CC3)ncc21 (configuration not stated) | -8 | -5 | -5 | 1 | x | x | x
Cn1c(SCC(=O)N2CCCc3ccccc32)nnc1-c1ccccc1 | 24 | 0 | -16 | 2 | -6 | x | x
CCOC(=O)COc1ccc(S(=O)(=O)N2CCN(c3ccccc3F)CC2)cc1 | -6 | 24 | 36* | -4 | -11 | 26 | -21
SMILES | S1P3 antag | Mdm2 ligase inh | S1P4 antagonist | S1P4 agonist | L major viab | S1P4 antag conf | S1P1 antagonist
O=C(O)CCn1c(=O)[nH]c2ccccc2c1=O | -29 | -6 | 36* | -2 | -7 | 0 | -12
CC1CCN(CCc2nc3cc(NC(=O)Nc4ccccc4)ccc3n2C)CC1 | -7 | -6 | 32* | -3 | -4 | 4 | 4
COc1ccc(-c2cc(C#N)nc(Cl)n2)cc1 | -7 | -14 | 57* | -2 | x | 97* | 28
COCCn1c(=NC(=O)/C=C/c2ccccc2)sc2cc(NC(C)=O)ccc21 | -2 | -14 | -5 | -2 | 28 | x | x
Cc1nnc(N/N=C/c2c(Cl)cccc2Cl)n1N | -19 | 2 | 30* | 0 | 14 | 7 | -20
COc1ccc(OC)c(/C=N/NC(=O)c2[nH]ncc2Br)c1 | 4 | -3 | 8 | -2 | x | x | x
C=CCn1c(SCC(=O)NCc2ccc3c(c2)OCO3)nnc1C1CCCCC1 | 8 | -2 | -32 | 0 | -5 | x | x
COc1cc(CNCCCN2CCOCC2)cc(Br)c1OCc1ccc(Cl)cc1 | 4 | x | 30* | 2 | 100* | 52* | 39
Oc1c(C(c2ccccc2Cl)N2CCCC2)ccc2cccnc12 (configuration not stated) | -9 | -11 | 30* | -1 | 100* | 112* | 92*
COc1ccc(OC)c(NC(=O)CSc2nc(C)cs2)c1 | 21 | 21 | -23 | 1 | 3 | x | x
CNC(=S)N(CCc1ccccc1)Cc1cc2cc(OC)c(OC)cc2[nH]c1=O | 3 | 7 | -14 | -1 | 8 | x | x
Cc1[nH]c2ccccc2c1/C=N/Nc1nc2ccccc2[nH]1 | 23 | 0 | 50* | 1 | x | 57* | 27
O=C(Nc1nnc(-c2cccs2)o1)c1cccc(Oc2ccccc2)c1 | -32 | -23 | 32* | 2 | 52* | 98* | 94*
CC(=O)Nc1cccc(C(=O)/C=C/c2ccc(F)cc2)c1 | -1 | 11 | 46* | -1 | 100* | 72* | 23
CCc1nnc(N/N=C/c2c(C)[nH]c3ccccc23)n1N | 11 | -6 | 97* | 0 | 35 | 4 | 3
CC(C)c1ccc(CNc2c([N+](=O)[O-])c(=O)oc3ccccc23)cc1 | -29 | -8 | 32* | 0 | 19 | -3 | -9

High-throughput results deposited in PubChem by several laboratories.
